In the library only some 3.5% were active in any assay of this set; here they are far more common.
MrgX1 agonist: agonists of human MrgX1 receptor, primary screen, HEK293 cells, Fluo-4 calcium flux | Mas-related G-protein coupled receptor member X1 (Homo sapiens), Q96LB2 | Fluo-4 calcium fluorescence, agonist mode; active compounds read high | B-score at 10 µM | actives 0.44% (n = 310,000);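 active means calcium response B-score plate-corrected fluorescence ratio at least 3 library SD, with starting fluorescence B-score inside 5 SD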
Target sequence (Q96LB2 whole entry, looked up): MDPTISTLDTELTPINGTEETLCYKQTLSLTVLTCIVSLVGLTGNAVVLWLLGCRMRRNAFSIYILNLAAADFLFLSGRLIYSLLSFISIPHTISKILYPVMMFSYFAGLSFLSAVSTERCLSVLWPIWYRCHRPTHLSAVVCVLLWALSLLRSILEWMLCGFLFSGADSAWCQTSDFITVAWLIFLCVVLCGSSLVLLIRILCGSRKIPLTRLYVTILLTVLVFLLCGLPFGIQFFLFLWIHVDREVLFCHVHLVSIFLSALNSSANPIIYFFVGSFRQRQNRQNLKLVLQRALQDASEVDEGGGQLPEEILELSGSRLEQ
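System: HEK293 cells stably expressing human MrgX1 receptor; Dosing: test compound in the initial addition of three; Schedule: overnight plating, then 30 min 37 °C plus 30 min room-temperature dye loading; Detection: kinetic calcium dye fluorescence, Fluo-4 NW; Controls: per-plate positive and negative controls for Z′ factor.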
RGS4 pot: RGS4 potentiators or activators, primary screen, cell-based, HEK293 M3R inducible RGS4, calcium flux; B-score at 10 µM; actives 0.92% (n = 310,000); AID 463111, 2010; carbachol calcium flux Fluo4; active compounds read low;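 active means B-score of the integrated calcium signal more than 4 SD below the library mean, with starting fluorescence not abnormally high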;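 further: negative B-score means reduced calcium response which marks RGS4 activation or potentiation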
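Also added: carbachol at ECmax as muscarinic agonist stimulus; Assay system: HEK293 cells with stable M3R and inducible RGS4; Timing: overnight RGS4 induction, 30 min dye load 37 °C, 20 min compound RT; Measured by: Fluo4-AM (2 µM) calcium-flux fluorescence, kinetic read.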
MrgX1 antag: antagonists of human MrgX1 receptor, primary screen, HEK293 cells, Fluo-4 calcium flux. Mas-related G-protein coupled receptor member X1 (Homo sapiens), Q96LB2. BAM8-22 antagonism; active compounds read low. B-score at 10 µM. actives 1.3% (n = 310,000). AID 588676, 2011;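 active means calcium-response B-score plate-corrected more than 3 library SD below zero, starting fluorescence within 5 deviations, no agonist response on first addition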;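 further: peak minus trough fluorescence over baseline after final BAM8-22 challenge near maximal dose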
RGS4 inh: RGS4 inhibitors, primary screen, cell-based, HEK293 M3R inducible RGS4, calcium flux | Regulator of G-protein signaling 4 (Homo sapiens), P49798 | Fluo-4 calcium flux; active compounds read high; triggered by carbachol at its EC20 | B-score at 10 µM | actives 0.45% (n = 310,000) | AID 463165, 2010;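 active means B-score, a plate-corrected calcium signal, over three deviations above library mean, with baseline fluorescence within five deviations of library mean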;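 further: RGS4 expression induced by doxycycline in cells with stable M3 receptor; B-score is computed from the integrated fluorescence ratio over baseline after carbachol; higher B-score means a larger calcium signal and so more RGS4 inhibition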
Target sequence (P49798 whole entry, looked up): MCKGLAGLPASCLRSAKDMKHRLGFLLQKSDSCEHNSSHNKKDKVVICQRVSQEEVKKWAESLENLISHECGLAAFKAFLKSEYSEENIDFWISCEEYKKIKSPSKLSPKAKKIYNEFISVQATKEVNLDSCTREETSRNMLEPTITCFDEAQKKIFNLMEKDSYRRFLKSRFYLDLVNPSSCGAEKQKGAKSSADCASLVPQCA
MrgX1 PAM: positive allosteric modulators of MrgX1, primary screen, HEK293 cells, Fluo-4 calcium flux; Mas-related G-protein coupled receptor member X1 (Homo sapiens), Q96LB2; FDSS; active compounds read high; B-score at 10 µM; actives 0.63% (n = 310,000);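 active means plate-corrected calcium response at least 3 library SD above typical, normal starting fluorescence, not activating the receptor alone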;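 further: compound read alongside a low EC10 to EC30 dose of BAM8-22 agonist; peak minus trough fluorescence over baseline measured at the second addition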
RGS4 activ val: reduced carbachol calcium response, RGS4-induced M3R cells, confirmation, RGS4 activator project, cell-based, HEK293 M3R/RGS4 inducible, calcium flux, duplicate. carbachol calcium flux Fluo4. actives 89% (n = 1,100). shares compounds with RGS4 pot. inhibition, % at 10 µM;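 active means inhibition above 3 SD of the buffer control wells, cut at about 41% in these data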;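 further: signal is the integrated peak-minus-minimum Fluo4 fluorescence over baseline ratio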
RGS4 act ctr: counter-screen for RGS4 activators: effect in non-induced cells; shares compounds with RGS4 pot; HEK293 M3R non-induced RGS4, Fluo4 calcium flux; after carbachol challenge at its EC90; inhibition, % at 10 µM; actives 82% (n = 1,100); AID 602283;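 active means inhibition exceeding 3 SD of buffer-only control wells, cut at about 26% in these data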;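 further: percent drop in integrated peak-minus-baseline over baseline Fluo4 ratio after carbachol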
Starred values were filed as active, the others as inactive; i = inactive; / = no result shown.

SMILES	MrgX1 agonist	RGS4 pot	MrgX1 antag	RGS4 inh	MrgX1 PAM	RGS4 activ val	RGS4 act ctr
COC(=O)CSc1nc(N)c(C#N)c(-c2ccco2)c1C#N	i	i	i	i	i	/	/
O=[N+]([O-])c1ccc(/C=C2\CCC(C3=CCCC3)=C2N2CCOCC2)cc1	i	i	i	i	i	/	/
COc1cccc(CN(C)C(=O)c2cc(-c3ccc(OC)c(OC)c3)nc3ccccc23)c1	i	-9.8*	i	i	i	66*	28*
O=C(Nc1ccc(Cl)c(Cl)c1)Nc1cc(S(=O)(=O)N2CCOCC2)ccc1N1CCCC1	i	-9.2*	i	i	i	72*	27*
CCn1cc(CNC(=O)c2cc(-c3cc(OC)ccc3OC)nc3ccccc23)c(C)n1	i	i	i	i	i	/	/
O=C1CC(N2CCN(C/C=C/c3ccccc3)CC2)C(=O)N1Cc1cccs1 (stereo not drawn)	i	-7.9*	i	i	i	94*	26*
O=C1CC(N2CCN(c3ccccc3)CC2)C(=O)N1c1cccc(Br)c1 (stereo not drawn)	i	i	i	i	i	/	/
COc1ccc(-c2cn[nH]c2-c2ccc(OCc3ccccc3)cc2O)cc1	i	-9.7*	i	i	i	0	0
COC(=O)c1cc2ccsc2n1Cc1nc(-c2ccc(OC)cc2)oc1C	i	-11*	i	i	i	92*	79*
CC1=NN(Cc2ccccc2)C(=O)C1	i	i	i	i	i	/	/
Fc1ccc(NC(=S)N2CCN(c3ccccn3)CC2)cc1Cl	i	i	i	i	i	/	/
COc1ccc(N2CCN(C3CCN(S(=O)(=O)c4ccc(F)cc4)CC3)CC2)cc1	i	i	i	i	i	/	/
Cc1cccc(NS(=O)(=O)c2ccc(C(=O)N3CCN(c4ccccc4O)CC3)cc2)c1C	i	-8.3*	i	i	i	85*	70*
COc1cccc(CN2CC(C(=O)N3CCN(c4ccc(Cl)cc4)CC3)CCC2=O)c1 (stereo not drawn)	i	i	i	i	i	/	/
Cc1onc(-c2ccccc2)c1C(=O)NC(=S)NNC(=O)c1ccc(O)cc1	i	i	i	i	i	/	/
CCN(C(=O)COC(=O)c1cc(=O)c2ccccc2o1)c1c(N)n(Cc2ccccc2)c(=O)[nH]c1=O	i	i	i	i	i	/	/
COc1ccc(CC(=O)N(C)Cc2ccc(Cl)cc2)cc1S(=O)(=O)N1CCOCC1	i	i	i	i	i	/	/
CCC(C)[C@H]1CNCCN1CCc1cc(C(F)(F)F)cc(C(F)(F)F)c1 (stereo partly drawn)	i	i	i	i	i	/	/
COc1cc(/C=C2\SC(=S)N(NS(=O)(=O)c3ccc(C)cc3)C2=O)cc(OC)c1OC	i	i	i	i	i	/	/
COc1cc(C(=O)O[C@H]2CC(C)=CC[C@@]3(C)CC[C@@](O)(C(C)C)[C@H]23)ccc1O	i	i	i	i	i	/	/
Cc1ccc(NC(=O)Cn2nc(C(=O)O)c3ccccc3c2=O)c([N+](=O)[O-])c1	i	i	i	i	i	/	/
COc1ccc2[nH]c(C(=O)N3CCC(Cc4ccccc4)CC3)cc2c1	i	i	i	i	i	/	/
Cc1ccc(C(=O)Nc2ccc(CN3CCCCC3)cc2)c(C)c1	i	-8.5*	i	i	i	55*	84*
COC(=O)c1sc(-c2ccc(Cl)cc2)cc1N	i	-7.7*	i	i	i	0	0
COc1ccc(N(C(=O)CNC(=O)c2cccs2)C(C(=O)NCC2CCCO2)c2ccccc2)cc1 (stereo not drawn)	i	i	i	i	i	/	/
SMILES	MrgX1 agonist	RGS4 pot	MrgX1 antag	RGS4 inh	MrgX1 PAM	RGS4 activ val	RGS4 act ctr
CC(C)Sc1cc(Cl)nc(NC(=O)Nc2ccccc2)n1	i	i	i	i	i	/	/
COc1ccc2cc(C(=O)N3CCC(Cc4ccccc4)CC3)[nH]c2c1	i	-7.9*	i	i	i	0	0
c1ccc(-c2noc(CN3CCCC(OCc4ccccn4)C3)n2)cc1 (stereo not drawn)	i	i	i	i	i	/	/
CCC(=O)C1CCCN(C(=O)c2cccc(OC3CCN(S(C)(=O)=O)CC3)c2)C1 (stereo not drawn)	i	i	i	i	i	/	/
Cc1ccc(OCC(=O)O/N=C(\N)Cc2ccc([N+](=O)[O-])cc2)cc1C	i	-11*	i	i	i	0	0
COc1ccc(C)cc1S(=O)(=O)N1CCN(C(=O)c2ncoc2-c2ccc(C)cc2)CC1	i	-8.2*	i	i	i	82*	32*
CCN1CCCC1CNCc1ccccc1OCc1ccc(F)cc1 (stereo not drawn)	i	-7.6*	i	i	i	46*	0
CCC(C)NCCOc1ccc(C(C)(C)c2ccccc2)cc1 (stereo not drawn)	i	-7.8*	i	i	i	79*	34*
O=C(c1ccc2c(c1)OCO2)C1CCCN(C2CCN(CCc3ccccc3)CC2)C1 (stereo not drawn)	i	-13*	i	i	i	87*	55*
COc1ccc(-c2cc(C(=O)N3CCN(c4ccccc4O)CC3)c3ccccc3n2)cc1OC	i	-7.7*	i	i	i	92*	82*
COc1cccc(NC(=O)CN(C)C(=O)c2cc(-c3ccc(F)cc3)nc3ccccc23)c1	i	-7.6*	i	i	i	86*	64*
COc1ccc(S(=O)(=O)N2CCCCC2)cc1NC(=O)C1COc2ccccc2O1 (stereo not drawn)	i	-13*	i	i	i	74*	84*
CN(C)C(C)(C)C#CC(O)(c1ccccc1)c1ccccc1	i	-8.7*	i	i	i	92*	88*
CCn1c(CNC(=O)c2ccccc2Br)nnc1SCC(=O)NC1=NCCS1	i	i	i	i	i	/	/
COc1ccc(C(=O)N=c2sc3c(C)ccc(OC)c3n2C)cc1OC	i	-7.7*	i	i	i	86*	50*
Cc1ccc(CCNC(=O)CNC(=O)c2cccs2)cc1	i	i	i	i	i	/	/

High-throughput results (PubChem BioAssay)
